The values below come from paper PMC8671219 (Arthritis & Rheumatology (Hoboken, N.j.), 2021).

Read-outs that look alike come from different tables or passages of the source.

For orientation: EC50 means the concentration needed to bring the measured effect to its halfway point. In general, IC50 refers to the concentration that gives 50% inhibition.

Test [1] concerns MRL/lpr mice. Briefly: MRL/lpr in vivo model of SLE. Also noted: species or system mouse.
The subject of test [2] is R848 induced TNF in human whole blood. Briefly: Human whole blood cytokine release assay. The class given is cell-based. The gist of the method: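 Heparin-anticoagulated whole blood (human, mouse or rat), or PBMC derived from it, was incubated with test compound and then exposed to TLR ligand. Cytokines were measured by Meso Scale Discovery immunoassay. EC50 and Hill slope were fitted from concentration–response data, and free-drug potency was derived using measured protein binding values.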

Test [3] relates to C-reactive protein (CRP) levels. Conditions: healthy volunteers; modified-release 300 mg daily; day 14; cited from earlier work.
In test [4] the test system is pristane-induced lupus in BALB/c mice. Briefly: Pristane in vivo model of SLE. Also noted: species or system mouse.
The test system of test [5] is active rheumatoid arthritis. Conditions: patients with active RA and inadequate response to methotrexate; cited from earlier work.
Test [6] deals with human B cells primed with IFNα and stimulated with R848. The experiment in a line: B cell maturation assay. The class given is cell-based. The gist of the method:
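Human B cells were isolated from Leukopaks and preincubated with 100 nM test compound, then given IFNα plus R848. Supernatants were harvested at 24 h for IL-6 and at 72 h for IL-10. Values are % of control; n = 6 donors, compared by paired t-test.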

Test [7] relates to human RA fibroblast-like synoviocytes. The experiment in a line: Human RA-FLS assay. The class given is cell-based. Conditions: 100 nM. The essentials: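 Human RA fibroblast-like synoviocytes were incubated with 100 nM test compound or vehicle before adding 0.1 ng/ml IL-1β. IL-6, IL-8 and MMP-1 in supernatants were measured by Meso Scale Discovery assay and expressed as percent of vehicle control, separately per donor.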

For test [8], the system named is whole blood 21-gene IFN gene signature. Briefly: Interferon signature modulation in Phase 1 MAD study in healthy volunteers. The class given is in vivo, human. Conditions: 300 mg modified-release qd. The gist of the method:
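In a randomized, double-blind phase I multiple-ascending-dose study, healthy volunteers received modified-release test compound 300 mg once daily (n = 7) or placebo (n = 11) for 14 days. PAXgene whole blood was drawn on day 0 before the first dose and on day 14 before the last dose. RNA was sequenced, and an equally weighted 21-gene IFN signature was scored as percent change, day 14 versus day 0.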

The test system of test [9] is human PBMCs stimulated with SLE immune complexes. Briefly: SLE-IC assay. The class given is cell-based. Conditions: 100 nM, 24 hours. The gist of the method:
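SLE immune complexes were made by purifying IgG from plasma of an anti-RNP/anti-dsDNA-positive SLE patient and mixing it with apoptotic cells. Human PBMCs were stimulated with these complexes with or without 100 nM test compound for 24 hours. IFNα in supernatant was measured by ELISA, and RSAD2, USP18 and GBP1 by qRT-PCR as relative quantification. n = 5 donors; analysed by 2-way ANOVA.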

Test [10] concerns human plasmacytoid dendritic cells. The experiment in a line: Plasmacytoid DC stimulation with SLE neutrophil supernatants. The class given is cell-based. Conditions: 200 nM preincubation; 24 hours; n = 5. The essentials: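 SLE patient neutrophils were induced to undergo NETosis with R837, and their supernatants were collected. Plasmacytoid DCs were FACS-sorted from the DC fraction of healthy-volunteer buffy coats. They were cultured in 40% neutrophil supernatant with or without 200 nM test compound for 24 hours. CD83 was measured by flow cytometry against isotype control; n = 5.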

The subject of test [11] is human macrophages stimulated with ACPA immune complexes. Briefly: Macrophage ACPA-IC induced TNFα assay. Conditions: 100 nM inhibitor, 11 donors, mean ± SEM. Format: cell-based. The gist of the method:
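Human macrophages from 11 donors were preincubated with 100 nM inhibitor and then stimulated with anti-citrullinated protein antibody immune complexes. TNF in supernatants was measured by immunoassay and expressed as % of DMSO-only treatment (mean ± SEM), compared by paired t-test.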

Test [12] concerns rat collagen-induced arthritis. The experiment in a line: Rat collagen-induced arthritis model of RA. Conditions: rat CIA; PF-06650833 3 mg/kg twice daily or tofacitinib 10 mg/kg daily, oral, 7 days; vehicle 0.786 ± 0.043; mean ± SEM, n = 10. The class given is in vivo.
For test [13], the system named is human primary cell cocultures (4H, LPS, SAg, BT, MyoF, /Mphg). Briefly: BioMAP Diversity Plus Panel. The class given is cell-based. Conditions: multicellular human primary cell systems. The essentials: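 An external provider ran BioMAP Diversity Plus profiling with each compound at the noted concentrations, scoring multiple end points per system. The systems were venular endothelial cells (4H), PBMC plus endothelial cells with LPS, PBMC plus endothelial cells with superantigen, B cells plus PBMC (BT), lung fibroblasts (MyoF), and macrophages plus venular endothelial cells. Etanercept and tofacitinib served as comparators.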

In test [14] the test system is nuclear localization of IRF-5 in PBMCs. Briefly: Monocyte IRF5 nuclear localization assay. The class given is cell-based, human. Conditions: 100 nM, 2 hours. The gist of the method:
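Healthy-volunteer PBMCs were incubated with 100 nM test compound or none, then stimulated with R848 or SLE patient sera for 2 hours at 37°C. IRF-5 nuclear translocation was quantified by Amnis imaging cytometry.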

On to `N#CN1CCCC(n2nc(-c3ccc(Oc4ccc(F)cc4F)cc3)c(C(N)=O)c2N)C1` (stereo not drawn) [PF‐06250112, reference compound], for which, in test [1] (30 mg/kg PO qd), the “all renal histologic pathology end points other than PAS area per tuft” value is given as “significantly reduced” and the autoantibody titers entry was “significantly reduced”.
For the compound `CC[C@@H]1[C@H](F)C(=O)N[C@@H]1COc1nccc2cc(C(N)=O)c(OC)cc12` [PF‐06650833, 1‐{[(2S,3S,4S)‐3‐Ethyl‐4‐fluoro‐5‐oxopyrrolidin‐2‐yl]methoxy}‐7‐methoxyisoquinoline‐6‐carboxamide], in test [2] (read-out: EC50 values across the preclinical assays), the EC50 lay in the range of 2 to 10 nM. Also, the IC50 in test [2] (read-out: IC50 total, human whole blood R848 induced TNF) amounted to 8.8 nM. Further, the CRP levels entry in [3] is reported as “statistically significant reductions”. For the same compound, the “anti-SSA IgG at week 20” value in [4] (200mpk in chow weeks 8-20, control 7,693 ± 1,241) is 2,726 ± 494 units/ml. Moreover, the “anti-RNP IgG at week 20” value in test [4] (200mpk in chow weeks 8-20, control 18,127 ± 7,902) is 3,730 ± 2,861 units/ml. Also, in [4] (kidney, week 20, pristane alone 1,252 ± 45, n = 8), the “mean PAS area per tuft” value is listed as 1,045 ± 47 μm^2. Moreover, in test [5], the “disease activity in phase II study” value is “significant effects on disease activity”. Further, in [1] (200mg/kg in chow, 12-13 weeks), the “C3 and IgG deposition by immunohistochemistry” value is “significantly reduced”; the anti-SSA result is listed as “trends toward reductions”; the anti-dsDNA result is on record as “trends toward reductions”; the “anti-histone IgG” value is recorded as “significantly reduced”. In [1] (200mg/kg in chow, 12-13 weeks), the glomerular nephropathy result was “significantly reduced”, the “glomerular nuclear area by image analysis” value is recorded as “significantly reduced”, the “glomerular tuft area by image analysis” value was “significantly reduced” and the histologic kidney inflammation entry is “significantly reduced”. Moreover, in test [1] (200mg/kg in chow, 12-13 weeks), the lymphadenopathy entry is recorded as “significantly reduced”, the splenomegaly result is on record as “trends toward reductions” and the tubular injury entry is on record as “trends toward reductions”. The activity at 0.1 µM in test [6] (24 h, read-out: B cell IL-6 production, % of control) is 50 ± 16.7%. Also, the activity at 0.1 µM in [6] (72 h, read-out: B cell IL-10 production, % of control) amounted to 41.3 ± 7.1%. In test [7], the “IL-1-induced cytokines in RA FLS” value was “did not inhibit” and the “MMP induction by IL-1β in RA FLS” value was “able to block”. Also, the “cytokine and matrix metalloproteinase (MMP) release in response to all ligands profiled” value in test [7] (RA FLS) is “substantially reduced”. For the same compound, the “subjects with negative change of IFN gene score between day 0 and day 14” value in test [8] is 6 of 7. The “reduction of IFN gene signature, median percent change day 14 vs day 0” value in test [8] (14 days, n = 7, placebo +9.1%) was 28.8%. Moreover, in test [8] (day 14), the “difference in IFN gene signature change vs placebo” value was −37.9%. Moreover, the “IFNα release from PBMCs stimulated with SLE ICs” value in [9] (n = 5 donors) is given as “inhibited IFNα release in all donors”. Also, the “induction of 3 IFN-responsive genes (RSAD2, USP18, and GBP1)” value in test [9] (SLE ICs, PBMCs) is reported as “inhibited”. The “pDC CD83 up-regulation induced by neutrophil DAMPs” value in test [10] is “significantly inhibited”. For the same compound, the “ACPA IC-induced TNF release, % of that seen with DMSO treatment alone” value in test [11] was found to be 57.5 ± 17.9%. In test [12], the “paw volume on day 7” value turned out to be 0.555 ± 0.034 mL. Besides, the “BioMAP phenotypic profile of inflammatory readouts” value (“BioMAP phenotypic profile” for short) in test [13] is on record as “greatest inhibition of inflammatory readouts in assays of innate immunity”. The “nuclear localization of IRF-5 stimulated by R848” value in test [14] (without compound 23.0 ± 13.0, n = 3) is given as 6.8 ± 4.4%. Besides, the “IRF-5 nuclear localization in response to SLE patient sera” value in test [14] (without compound 38.6 ± 18.4, n = 12) was 24.2 ± 13.0%.
Turning to `C[C@@H]1CCN(C(=O)CC#N)C[C@@H]1N(C)c1ncnc2[nH]ccc12` [tofacitinib, reference compound], in test [12], the “paw volume on day 7” value amounted to 0.371 ± 0.044 mL. The “BioMAP phenotypic profile” value in test [13] is reported as “no impact on assays of innate immunity”.
On to Etanercept, for which the “BioMAP phenotypic profile” value in test [13] was “predominant activity in the myofibroblast‐ and macrophage‐containing assays”.
